Activity calls are given as the source filed them. No cut-off for these calls is given here.
Columns and labels:
[1] = target: T1, Protein deacetylase HDAC6 (Homo sapiens, UniProt Q9UBN7); test: Inhibition of recombinant human full length C-terminal GST-tagged HDAC6 expressed in baculovirus infected Sf9 cells using ZMAL as substrate incubated for 90 mins by fluorometric method
T1 sequence (Q9UBN7 whole entry): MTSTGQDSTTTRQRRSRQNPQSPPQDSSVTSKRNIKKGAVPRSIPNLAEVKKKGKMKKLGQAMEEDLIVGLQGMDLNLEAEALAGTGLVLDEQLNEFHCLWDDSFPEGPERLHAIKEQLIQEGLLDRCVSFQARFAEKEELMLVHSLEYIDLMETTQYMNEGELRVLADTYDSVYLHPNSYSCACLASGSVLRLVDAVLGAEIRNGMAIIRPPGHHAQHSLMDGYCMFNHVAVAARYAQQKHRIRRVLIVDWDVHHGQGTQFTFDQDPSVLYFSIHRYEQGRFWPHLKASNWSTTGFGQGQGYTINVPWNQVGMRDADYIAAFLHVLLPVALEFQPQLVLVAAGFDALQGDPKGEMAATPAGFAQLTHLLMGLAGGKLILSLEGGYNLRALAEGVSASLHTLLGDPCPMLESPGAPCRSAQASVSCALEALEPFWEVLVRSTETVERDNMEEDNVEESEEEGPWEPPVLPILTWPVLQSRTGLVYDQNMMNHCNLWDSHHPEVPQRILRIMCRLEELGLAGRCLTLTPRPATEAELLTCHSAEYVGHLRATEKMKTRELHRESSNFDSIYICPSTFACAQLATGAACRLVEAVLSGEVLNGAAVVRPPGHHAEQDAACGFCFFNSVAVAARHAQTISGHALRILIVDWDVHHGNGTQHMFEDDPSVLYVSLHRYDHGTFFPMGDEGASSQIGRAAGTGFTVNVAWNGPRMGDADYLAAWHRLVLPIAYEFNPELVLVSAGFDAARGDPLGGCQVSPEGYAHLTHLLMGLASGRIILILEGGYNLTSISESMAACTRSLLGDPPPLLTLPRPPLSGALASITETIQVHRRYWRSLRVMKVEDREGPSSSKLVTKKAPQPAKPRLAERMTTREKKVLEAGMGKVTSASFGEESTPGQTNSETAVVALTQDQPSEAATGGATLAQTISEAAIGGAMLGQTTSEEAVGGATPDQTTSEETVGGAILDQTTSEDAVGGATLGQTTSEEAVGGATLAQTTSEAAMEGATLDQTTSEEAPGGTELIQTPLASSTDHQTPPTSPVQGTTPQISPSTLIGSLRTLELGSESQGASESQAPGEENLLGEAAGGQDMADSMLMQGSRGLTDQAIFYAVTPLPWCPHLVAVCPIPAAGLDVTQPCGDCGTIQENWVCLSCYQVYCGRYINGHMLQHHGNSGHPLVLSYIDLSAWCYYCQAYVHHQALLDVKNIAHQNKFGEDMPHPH

[2] = Drug uptake in human OE19 cells assessed as increase in fluorescence intensity at 1.25 uM measured for every 10 sec for 30 mins by fluorescence based assay; type: ADME, cell-based; conditions: oe19, 0.5 h
Summary of the method: (§1)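 Cells exposed to 1.25 µM compound, fluorescence recorded at Ex 370 nm / Em 530 nm every 10 s for 30 min on an epifluorescence microscope (40× objective). Treatment started 1 min before recording. Representative images taken at 15 min.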

[3] = target: T2, Histone deacetylase (Homo sapiens) (UniProt Q13547+O15379+Q9UBN7+Q92769+Q9UQL6+Q8WUI4+Q9BY41+Q96DB2+P56524+Q9UKV0+Q969S8); test: Inhibition of HDAC in human OE33 cells assessed as increase in histone H3 acetylation at 0.6 uM incubated for 48 hrs by Western blot analysis; type: cell-based
Summary of the method: (§2)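 500,000 OE33 or 750,000 OE19 cells treated 48 h. Histones isolated, 5 µg nuclear extract run on 15% SDS-PAGE and blotted. Probed overnight at 4 °C with anti-acetyl-histone H3 (Lys9) and anti-histone H3, compared with untreated controls.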

[4] = Drug uptake in human OE19 cells assessed as cytoplasmic retention at 1.25 uM measured after 30 mins by RFP-tagged histone H2B staining based confocal microscopy; conditions: oe19, 30 min
OE33 = test: Antiproliferative activity against human OE33 cells assessed as reduction in cell viability incubated for 72 hrs by presto blue assay; type: functional
Summary of the method: (§3)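 3500 cells per well seeded and grown 24 h, then exposed to compound for 72 h. Viability read with PrestoBlue reagent per manufacturer's protocol, and GI50 taken from this.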

[5] = Drug uptake in human OE19 cells assessed as cytoplasmic retention at 1.25 uM measured after 30 mins by RFP-tagged histone H2B staining based confocal microscopy; type: ADME, cell-based; conditions: oe19, 0.5 h
Summary of the method: (§4)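 Cells transfected with cDNA for histone H2B–RFP (DNA:reagent 1:1), then incubated 30 min with 1.25 µM compound. Imaged by confocal microscopy with 63× objective and 405 nm excitation.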

[6] = Drug uptake in human OE33 cells assessed as cytoplasmic retention at 1.25 uM measured after 30 mins by RFP-tagged histone H2B staining based confocal microscopy; type: ADME, cell-based; conditions: oe33, 0.5 h; summary of the method: as §4
[7] = target: T2, Histone deacetylase (Homo sapiens); test: Inhibition of HDAC in human OE19 cells assessed as increase in histone H3 acetylation at 0.6 uM incubated for 48 hrs by Western blot analysis; type: cell-based; summary of the method: as §2
Histone deacetylase 2 = Histone deacetylase 2 (Homo sapiens, UniProt Q92769); test: Inhibition of recombinant human full length C-terminal Flag-tagged HDAC2 expressed in baculovirus infected Sf9 cells using ZMAL as substrate incubated for 90 mins by fluorometric method; type: cell-based
Chain of Histone deacetylase 2 (Q92769 whole entry): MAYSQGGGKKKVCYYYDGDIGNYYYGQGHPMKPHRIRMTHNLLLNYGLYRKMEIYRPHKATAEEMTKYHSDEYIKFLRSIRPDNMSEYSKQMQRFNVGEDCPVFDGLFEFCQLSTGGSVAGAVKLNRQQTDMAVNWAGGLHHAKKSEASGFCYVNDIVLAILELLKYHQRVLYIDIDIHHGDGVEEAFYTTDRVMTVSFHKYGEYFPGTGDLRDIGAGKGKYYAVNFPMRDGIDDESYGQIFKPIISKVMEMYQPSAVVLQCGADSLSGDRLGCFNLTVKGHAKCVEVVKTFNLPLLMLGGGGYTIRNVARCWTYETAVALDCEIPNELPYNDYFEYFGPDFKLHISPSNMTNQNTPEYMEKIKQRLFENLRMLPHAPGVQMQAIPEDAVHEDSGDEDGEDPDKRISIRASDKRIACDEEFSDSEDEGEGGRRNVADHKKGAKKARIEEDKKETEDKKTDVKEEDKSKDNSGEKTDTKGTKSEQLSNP

[8] = Drug uptake in human OE33 cells assessed as increase in fluorescence intensity at 1.25 uM measured after 15 mins by microscopic method; type: ADME, cell-based; conditions: oe33, 0.25 h; summary of the method: as §1
[9] = Drug uptake in human OE33 cells assessed as increase in fluorescence intensity at 1.25 uM measured for every 10 sec for 30 mins by fluorescence based assay; type: ADME, cell-based; conditions: oe33, 0.5 h; summary of the method: as §1
[10] = Drug uptake in human OE33 cells assessed as cytoplasmic retention at 1.25 uM measured after 30 mins by RFP-tagged histone H2B staining based confocal microscopy; conditions: oe33, 30 min
[11] = Drug uptake in human OE19 cells assessed as increase in fluorescence intensity at 1.25 uM measured after 15 mins by microscopic method; type: ADME, cell-based; conditions: oe19, 0.25 h; summary of the method: as §1
[12] = target: Histone deacetylase 3/Nuclear receptor corepressor 2 (HDAC3/NCoR2) (Homo sapiens, UniProt O15379); test: Inhibition of recombinant human C-terminal GST/His-tagged HDAC3 (1 to 428 residues) co-expressed with human N-terminal GST-tagged NCOR2 (395 to 489 residues) in baculovirus infected Sf9 cells using ZMAL as substrate incubated for 90 mins by fluorometric method
Chain of Histone deacetylase 3/Nuclear receptor corepressor 2 (HDAC3/NCoR2) (O15379 whole entry, the tested form may be a part): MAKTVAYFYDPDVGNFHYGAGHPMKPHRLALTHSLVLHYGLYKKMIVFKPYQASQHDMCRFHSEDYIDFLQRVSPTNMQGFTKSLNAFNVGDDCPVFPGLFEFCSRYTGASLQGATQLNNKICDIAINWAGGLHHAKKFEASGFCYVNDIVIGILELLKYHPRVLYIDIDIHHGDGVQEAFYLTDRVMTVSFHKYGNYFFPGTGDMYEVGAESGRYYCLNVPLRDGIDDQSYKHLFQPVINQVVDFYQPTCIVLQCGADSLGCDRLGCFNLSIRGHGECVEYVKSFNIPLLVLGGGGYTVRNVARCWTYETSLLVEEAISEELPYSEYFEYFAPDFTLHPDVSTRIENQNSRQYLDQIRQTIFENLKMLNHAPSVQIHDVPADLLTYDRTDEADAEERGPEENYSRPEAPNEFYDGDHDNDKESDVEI
Chain of Histone deacetylase 3/Nuclear receptor corepressor 2 (HDAC3/NCoR2) (Q9Y618 whole entry, further chain, the tested form may be a part): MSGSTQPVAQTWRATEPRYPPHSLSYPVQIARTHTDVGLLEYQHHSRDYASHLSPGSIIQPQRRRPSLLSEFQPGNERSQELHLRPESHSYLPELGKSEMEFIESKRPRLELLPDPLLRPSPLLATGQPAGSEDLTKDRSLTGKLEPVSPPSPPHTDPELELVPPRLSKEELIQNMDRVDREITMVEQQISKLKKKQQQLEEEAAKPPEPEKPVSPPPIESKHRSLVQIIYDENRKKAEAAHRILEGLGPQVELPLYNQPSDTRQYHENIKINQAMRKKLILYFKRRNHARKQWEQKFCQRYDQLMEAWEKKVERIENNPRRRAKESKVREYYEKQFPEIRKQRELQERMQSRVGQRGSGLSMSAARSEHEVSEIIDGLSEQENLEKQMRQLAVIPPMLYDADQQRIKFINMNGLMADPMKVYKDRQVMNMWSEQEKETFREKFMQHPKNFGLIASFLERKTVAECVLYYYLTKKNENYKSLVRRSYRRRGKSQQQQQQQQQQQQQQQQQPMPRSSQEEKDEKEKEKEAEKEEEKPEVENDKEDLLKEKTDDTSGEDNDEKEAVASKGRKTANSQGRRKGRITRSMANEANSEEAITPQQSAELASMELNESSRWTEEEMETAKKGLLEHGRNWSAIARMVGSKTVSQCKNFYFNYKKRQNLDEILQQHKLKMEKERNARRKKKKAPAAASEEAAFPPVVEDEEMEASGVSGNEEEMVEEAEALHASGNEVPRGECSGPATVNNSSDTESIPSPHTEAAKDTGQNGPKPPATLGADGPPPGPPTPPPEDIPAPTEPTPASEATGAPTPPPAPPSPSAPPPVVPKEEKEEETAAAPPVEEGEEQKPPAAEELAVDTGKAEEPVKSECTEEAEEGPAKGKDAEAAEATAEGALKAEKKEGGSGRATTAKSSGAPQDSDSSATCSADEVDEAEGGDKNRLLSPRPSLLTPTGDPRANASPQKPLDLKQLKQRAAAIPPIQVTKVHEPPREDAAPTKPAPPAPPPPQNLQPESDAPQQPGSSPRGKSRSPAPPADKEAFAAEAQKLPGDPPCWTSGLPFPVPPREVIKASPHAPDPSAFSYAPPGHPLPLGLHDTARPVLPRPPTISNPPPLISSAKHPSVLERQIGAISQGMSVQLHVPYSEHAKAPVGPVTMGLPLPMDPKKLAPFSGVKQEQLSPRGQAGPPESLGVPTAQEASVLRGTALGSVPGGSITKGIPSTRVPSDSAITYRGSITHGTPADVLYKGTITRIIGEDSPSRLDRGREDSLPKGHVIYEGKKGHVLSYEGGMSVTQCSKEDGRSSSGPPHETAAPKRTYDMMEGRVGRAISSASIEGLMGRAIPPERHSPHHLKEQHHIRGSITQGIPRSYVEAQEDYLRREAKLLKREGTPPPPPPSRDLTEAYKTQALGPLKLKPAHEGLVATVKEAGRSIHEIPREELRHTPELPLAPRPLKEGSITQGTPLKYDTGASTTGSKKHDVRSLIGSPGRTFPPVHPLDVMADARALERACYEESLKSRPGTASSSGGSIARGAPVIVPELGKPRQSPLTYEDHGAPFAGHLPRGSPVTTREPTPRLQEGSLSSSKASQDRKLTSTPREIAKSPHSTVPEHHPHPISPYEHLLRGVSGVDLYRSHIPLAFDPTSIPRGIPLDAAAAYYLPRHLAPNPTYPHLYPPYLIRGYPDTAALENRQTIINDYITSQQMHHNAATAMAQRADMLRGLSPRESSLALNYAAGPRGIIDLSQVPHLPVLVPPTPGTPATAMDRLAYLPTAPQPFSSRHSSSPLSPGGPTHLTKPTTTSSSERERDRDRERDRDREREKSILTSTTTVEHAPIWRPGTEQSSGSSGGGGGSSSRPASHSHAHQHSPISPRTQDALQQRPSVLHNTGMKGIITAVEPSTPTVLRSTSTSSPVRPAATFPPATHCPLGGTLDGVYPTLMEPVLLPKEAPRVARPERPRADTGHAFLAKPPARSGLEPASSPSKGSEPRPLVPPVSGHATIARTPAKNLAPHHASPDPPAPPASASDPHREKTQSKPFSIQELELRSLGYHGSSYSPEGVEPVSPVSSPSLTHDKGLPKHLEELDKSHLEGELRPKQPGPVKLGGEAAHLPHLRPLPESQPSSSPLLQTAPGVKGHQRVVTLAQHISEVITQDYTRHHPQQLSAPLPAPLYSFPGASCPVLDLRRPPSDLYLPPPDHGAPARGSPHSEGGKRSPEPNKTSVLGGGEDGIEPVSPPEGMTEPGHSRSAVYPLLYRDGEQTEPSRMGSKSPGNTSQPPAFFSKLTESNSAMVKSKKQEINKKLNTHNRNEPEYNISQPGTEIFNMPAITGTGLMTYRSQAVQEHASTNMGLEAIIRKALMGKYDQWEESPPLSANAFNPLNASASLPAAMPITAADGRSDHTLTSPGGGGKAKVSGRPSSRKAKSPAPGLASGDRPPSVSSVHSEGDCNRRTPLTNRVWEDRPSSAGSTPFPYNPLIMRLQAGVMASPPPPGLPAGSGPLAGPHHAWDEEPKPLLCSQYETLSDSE

Histone deacetylase 1 = Histone deacetylase 1 (Homo sapiens, UniProt Q13547); test: Inhibition of recombinant human full length C-terminal Flag/His-tagged HDAC1 expressed in baculovirus infected Sf9 cells using ZMAL as substrate incubated for 90 mins by fluorometric method
Chain of Histone deacetylase 1 (Q13547 whole entry): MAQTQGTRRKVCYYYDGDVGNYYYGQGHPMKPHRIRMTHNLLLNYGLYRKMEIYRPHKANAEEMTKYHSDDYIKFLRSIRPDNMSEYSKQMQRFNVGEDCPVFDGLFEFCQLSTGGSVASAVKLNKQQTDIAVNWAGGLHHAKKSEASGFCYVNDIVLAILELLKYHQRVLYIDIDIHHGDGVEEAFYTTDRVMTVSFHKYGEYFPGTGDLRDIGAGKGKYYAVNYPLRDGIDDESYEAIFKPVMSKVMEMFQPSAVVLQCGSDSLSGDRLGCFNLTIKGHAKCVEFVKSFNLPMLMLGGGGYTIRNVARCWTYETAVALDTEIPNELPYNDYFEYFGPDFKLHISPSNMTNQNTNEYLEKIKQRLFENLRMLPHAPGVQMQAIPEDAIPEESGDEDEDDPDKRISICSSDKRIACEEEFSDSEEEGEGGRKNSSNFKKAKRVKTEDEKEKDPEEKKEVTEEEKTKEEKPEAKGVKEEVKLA

OE19 = test: Antiproliferative activity against human OE19 cells assessed as reduction in cell viability incubated for 72 hrs by presto blue assay; type: functional; summary of the method: as §3
[13] = target: T2, Histone deacetylase (Homo sapiens); test: Inhibition of HDAC in human OE19 cells assessed as increase in histone H3 acetylation at 2.25 uM incubated for 48 hrs by Western blot analysis; type: cell-based; summary of the method: as §2
[14] = target: T2, Histone deacetylase (Homo sapiens); test: Inhibition of HDAC in human OE33 cells assessed as increase in histone H3 acetylation at 2.25 uM incubated for 48 hrs by Western blot analysis; type: cell-based; summary of the method: as §2
[15] = target: T2, Histone deacetylase (Homo sapiens); test: Inhibition of HDAC in human OE19 cells assessed as increase in histone H3 acetylation at 6.5 uM incubated for 48 hrs by Western blot analysis; type: cell-based; summary of the method: as §2
[16] = target: T2, Histone deacetylase (Homo sapiens); test: Inhibition of HDAC in human OE33 cells assessed as increase in histone H3 acetylation at 6.5 uM incubated for 48 hrs by Western blot analysis; type: cell-based; summary of the method: as §2

IC50 [1]	Drug uptake [2]	Drug uptake [4]	Drug uptake [5]	Drug uptake [6]	IC50 (Histone deacetylase 2)	Drug uptake [8]	Drug uptake [9]	Drug uptake [10]	Drug uptake [11]	IC50 [12]	IC50 (Histone deacetylase 1)	Structure (SMILES)	GI50 (OE33; Homo sapiens, OE33, 72 h)	GI50 (OE19; Homo sapiens, OE19, 72 h)	further results
> 10000 nM	Active	Active	Active	Active	668 nM	Active	Active	Active	Active	1130 nM	676 nM	CN(C)c1cccc2c(S(=O)(=O)N(CC(=O)NCc3ccccc3)Cc3ccc(C(=O)Nc4ccccc4N)cc3)cccc12	4590 nM	9100 nM	inhibition [3]: Active; inhibition [7]: Active
46 nM	Active	Active	Active	Active	81 nM	Active	Active	Active	Active	87 nM	34 nM	CN(C)c1cccc2c(S(=O)(=O)N(CCCCCC(=O)NO)CC(=O)NCc3ccccc3)cccc12	776 nM	925 nM	inhibition [13]: Active; inhibition [14]: Active
132 nM	Active	Active	Active	Active	3500 nM	Active	Active	Active	Active	1020 nM	915 nM	CN(C)c1cccc2c(S(=O)(=O)N(CC(=O)NCc3ccccc3)Cc3ccc(C(=O)NO)cc3)cccc12	6230 nM	12900 nM	inhibition [15]: Active; inhibition [16]: Active
–	–	–	–	–	–	–	–	–	–	–	–	O=C(CCCCCCC(=O)Nc1ccccc1)NO [VORINOSTAT]	–	–	GI50 (OE33): 1120 nM; GI50 (OE19): 1420 nM
